From paper PMC4764993 (Canadian journal of physiology and pharmacology, 2015)

Target: MMP-9 (Homo sapiens, UniProt P14780)
Experiment: In-vitro MMP-9 cleavage assay of synthetic OPN-peptides
Type: biochemical
Conditions: active MMP-9, 20:1 (w/w), 37 °C, 24 h; MS/MS identification of fragments
Method in brief: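 Synthetic N-acetylated, C-amidated mouse OPN peptides, each spanning a candidate cleavage site mid-sequence, incubated with active MMP-9 at 20:1 (w/w) in 1× zymogram developing buffer, 37 °C, 24 h. Controls lacked enzyme or peptide. Reactions C18-desalted, then LC-MS/MS (5–45% acetonitrile over 20 min; MS resolution 70 000, MS2 17 500). Fragments compared against both controls.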

Chain of MMP-9 (P14780 107-707 limits assumed, species assumed): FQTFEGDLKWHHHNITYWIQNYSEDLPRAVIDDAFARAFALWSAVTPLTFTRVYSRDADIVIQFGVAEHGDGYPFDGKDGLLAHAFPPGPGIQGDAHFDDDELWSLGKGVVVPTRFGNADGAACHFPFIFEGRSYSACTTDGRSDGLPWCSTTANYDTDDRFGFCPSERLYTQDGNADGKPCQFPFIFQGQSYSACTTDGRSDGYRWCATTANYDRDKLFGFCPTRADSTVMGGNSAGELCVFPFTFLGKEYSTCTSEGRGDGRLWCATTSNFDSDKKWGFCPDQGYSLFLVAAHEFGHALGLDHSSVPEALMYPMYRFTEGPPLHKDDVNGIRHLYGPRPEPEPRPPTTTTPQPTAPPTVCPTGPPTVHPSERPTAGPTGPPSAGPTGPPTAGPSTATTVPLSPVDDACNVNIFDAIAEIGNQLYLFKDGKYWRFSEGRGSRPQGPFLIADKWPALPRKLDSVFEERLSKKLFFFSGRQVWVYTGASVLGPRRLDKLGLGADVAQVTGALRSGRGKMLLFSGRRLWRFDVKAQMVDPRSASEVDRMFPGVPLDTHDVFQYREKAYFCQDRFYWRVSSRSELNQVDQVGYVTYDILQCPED

## Ac-NGRGDSLAYGLRSKSRSFQV-NH2 [GL fragment]
  MMP-9 cleavage site(s) found in the synthetic peptide: GL (position 151–152)

## Ac-SLDVIPVAQLLSMPSDQDNN-NH2 [LL fragment]
  MMP-9 cleavage site(s) found in the synthetic peptide: AQ and LL; position 193-194 and 195-196
